In the first series the test system is Helicobacter pylori. Nature of the series: Urease activity was determined in wild type-H pylori, CCUG 15818, at a concentration of 1 uM.
Conditions: not given
Put shortly:
(§1)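 CCUG 15818 grown 3 days at 37 °C microaerophilic on Columbia blood agar, washed three times in PBS at assay pH, set to A560 0.3. Cells preincubated with compound (MeOH or DMSO, ≤1% solvent) for 30 min at 37 °C, then mixed 1:1 with 200 mM urea for 10 min. Ammonia read by nitroprusside-catalysed phenol–hypochlorite at A650 against (NH4)2SO4. Compound colour blank subtracted; expressed as % of control.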
Turning to `COc1ccnc(C[S+]([O-])c2nc3c(F)cccc3[nH]2)c1` (centres undefined), the Urease activity (% of control) is 93%.
The same measure, in the same setting: with `COc1ccnc(C[S+]([O-])c2nc3cc4c(cc3[nH]2)CCC4)c1C` (centres undefined) the figure was 36%; with `COc1c(OCC2CC2)ccnc1C[S+]([O-])c1nc2cc(F)ccc2[nH]1` (centres undefined), 104%.
For `COc1ccc2[nH]c(SCc3ncc(C)c(OC)c3C)nc2c1`, the Urease activity (% of control) came to 109%.
Same read-out and setting: with `COc1ccnc(C[S+]([O-])c2nc3cc(CO)ccc3[nH]2)c1C` (centres undefined) the figure was 72%.

System in another series: not listed separately
Briefly: Half life at pH 7 is a measure of the rate by which the compound is converted to the active species. Type of series: ADME. The conditions noted are these: buffer.
A word on the half-life: it is the time needed for the level to fall by half in the phase considered. Lower therefore signals fast loss. `COc1ccnc(C[S+]([O-])c2nc3cc(C(C)(C)C)ccc3[nH]2)c1C` (centres undefined): the half-life is 60 min.
On the same count and under the same terms, with `COc1ccnc(C[S+]([O-])c2nc3c(F)cccc3[nH]2)c1` (centres undefined) the figure was 1380 min; with `COc1ccnc(C[S+]([O-])c2nc3cc(F)c(F)cc3[nH]2)c1OC` (centres undefined), 4140 min.
The same measure, in the same setting: the figure for `COc1ccnc(C[S+]([O-])c2nc3cc4c(cc3[nH]2)CCC4)c1C` (centres undefined) is 70 min; for `COc1c(OCC2CC2)ccnc1C[S+]([O-])c1nc2cc(F)ccc2[nH]1` (centres undefined) it is 3000 min; for `COc1ccnc(C[S+]([O-])c2nc3cc(CO)ccc3[nH]2)c1C` (centres undefined) it is 60 min.

The next series has as its system Helicobacter pylori. Nature of the series: Urease activity was determined in wild type-H pylori, CCUG 15818 in the presence of beta mercaptoethanol at a concentration of 1 uM.
Conditions: not given
Put shortly: (§2)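 Intact CCUG 15818 cells (A560 0.3, washed in PBS) preincubated 30 min at 37 °C with compound at 1, 10 or 100 μM plus 100 μM β-mercaptoethanol. Urea was then added 1:1 from a 200 mM solution. After 10 min, ammonia was measured by indophenol (phenol–hypochlorite/nitroprusside) absorbance at 650 nm and expressed as % of control.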
Turning to `COc1ccnc(C[S+]([O-])c2nc3cc(C(C)(C)C)ccc3[nH]2)c1C` (centres undefined), the Control turned out to be 105%.

System in another series: not listed separately
Nature of the series: Relative retention time of the compound. In kind it is ADME.
Conditions: not given
`COc1ccnc(C[S+]([O-])c2nc3cc(C(C)(C)C)ccc3[nH]2)c1C` (centres undefined): the “Log k'o” value is on record as 1.55.
Still for that read-out and setting: with `COc1ccnc(C[S+]([O-])c2nc3c(F)cccc3[nH]2)c1` (centres undefined) the figure was 0.26; with `COc1ccnc(C[S+]([O-])c2nc3cc(F)c(F)cc3[nH]2)c1OC` (centres undefined), 0.6; with `COc1ccnc(C[S+]([O-])c2nc3cc4c(cc3[nH]2)CCC4)c1C` (centres undefined), 1.21.
On the same count and under the same terms, with `COc1c(OCC2CC2)ccnc1C[S+]([O-])c1nc2cc(F)ccc2[nH]1` (centres undefined) the figure was 1.16; with `COc1ccnc(C[S+]([O-])c2nc3cc(CO)ccc3[nH]2)c1C` (centres undefined), 0.18.

System in a further series: not listed separately
Briefly: pKa value of the compound (benzimidazole ring substitutions dependent). In kind it is physicochemical. The conditions noted are these: read-out: pKabz.
Take `COc1ccnc(C[S+]([O-])c2nc3cc(C(C)(C)C)ccc3[nH]2)c1C` (centres undefined): the pKa came to 9.1.
Still for that read-out and setting: the figure for `COc1ccnc(C[S+]([O-])c2nc3c(F)cccc3[nH]2)c1` (centres undefined) is 7.5; for `COc1ccnc(C[S+]([O-])c2nc3cc(F)c(F)cc3[nH]2)c1OC` (centres undefined) it is 7.8.
Turning to `COc1ccnc(C[S+]([O-])c2nc3cc4c(cc3[nH]2)CCC4)c1C` (centres undefined), the pKa is 9.4.
In the case of `COc1c(OCC2CC2)ccnc1C[S+]([O-])c1nc2cc(F)ccc2[nH]1` (centres undefined), the pKa came out at 8.4.
The same measure, in the same setting: the figure for `COc1ccnc(C[S+]([O-])c2nc3cc(CO)ccc3[nH]2)c1C` (centres undefined) is 8.6.

The subject of a further series is Helicobacter pylori. Briefly: Urease activity was determined in wild type-H pylori, CCUG 15818 in the presence of beta mercaptoethanol at a concentration of 10 uM.
Conditions: not given
Put shortly:
as §2
For the molecule `COc1ccnc(C[S+]([O-])c2nc3cc(C(C)(C)C)ccc3[nH]2)c1C` (centres undefined), the Control was determined as 95%.

System in a further series: not listed separately
Briefly: pKa value of the compound (pyridine ring substitutions dependent). In kind it is physicochemical. The conditions noted are these: read-out: pKapy.
As for `COc1ccnc(C[S+]([O-])c2nc3cc(C(C)(C)C)ccc3[nH]2)c1C` (centres undefined), the pKa stood at 4.8.
On the same count and under the same terms, the figure for `COc1ccnc(C[S+]([O-])c2nc3c(F)cccc3[nH]2)c1` (centres undefined) is 4.4; for `COc1ccnc(C[S+]([O-])c2nc3cc(F)c(F)cc3[nH]2)c1OC` (centres undefined) it is 3.6; for `COc1ccnc(C[S+]([O-])c2nc3cc4c(cc3[nH]2)CCC4)c1C` (centres undefined) it is 4.9.
The same measure, in the same setting: the figure for `COc1c(OCC2CC2)ccnc1C[S+]([O-])c1nc2cc(F)ccc2[nH]1` (centres undefined) is 3.8; for `COc1ccnc(C[S+]([O-])c2nc3cc(CO)ccc3[nH]2)c1C` (centres undefined) it is 4.7.

The subject of the next series is Helicobacter pylori. Nature of the series: Urease activity was determined in wild type-H pylori, CCUG 15818 in the presence of beta mercaptoethanol at a concentration of 100 uM.
Conditions: not given
Put shortly: as §2
Consider `COc1ccnc(C[S+]([O-])c2nc3cc(C(C)(C)C)ccc3[nH]2)c1C` (centres undefined), for which the Control amounted to 106%.

The next series relates to Helicobacter pylori. Briefly: Urease activity in wild type H pylori, CCUG 15818, at 100 uM.
Conditions: not given
Put shortly: as §1
As for `COc1ccnc(C[S+]([O-])c2nc3cc(C(C)(C)C)ccc3[nH]2)c1C` (centres undefined), the Urease activity (% of control) is 1%.
Still for that read-out and setting: the figure for `COc1ccnc(C[S+]([O-])c2nc3c(F)cccc3[nH]2)c1` (centres undefined) is 58%; for `COc1ccnc(C[S+]([O-])c2nc3cc4c(cc3[nH]2)CCC4)c1C` (centres undefined) it is 0%.
On the same count and under the same terms, the figure for `COc1c(OCC2CC2)ccnc1C[S+]([O-])c1nc2cc(F)ccc2[nH]1` (centres undefined) is 84%; for `COc1ccc2[nH]c(SCc3ncc(C)c(OC)c3C)nc2c1` it is 99%; for `COc1ccnc(C[S+]([O-])c2nc3cc(CO)ccc3[nH]2)c1C` (centres undefined) it is 32%.

Another series relates to Helicobacter pylori. Nature of the series: Urease activity in H pylori, CCUG 15818, at 10 uM.
Conditions: not given
Summed up: as §1
For `COc1ccnc(C[S+]([O-])c2nc3cc(C(C)(C)C)ccc3[nH]2)c1C` (centres undefined), the Urease activity (% of control) was found to be 42%.
Same read-out and setting: the figure for `COc1ccnc(C[S+]([O-])c2nc3c(F)cccc3[nH]2)c1` (centres undefined) is 95%.
Still for that read-out and setting: the figure for `COc1ccnc(C[S+]([O-])c2nc3cc4c(cc3[nH]2)CCC4)c1C` (centres undefined) is 35%; for `COc1c(OCC2CC2)ccnc1C[S+]([O-])c1nc2cc(F)ccc2[nH]1` (centres undefined) it is 94%; for `COc1ccc2[nH]c(SCc3ncc(C)c(OC)c3C)nc2c1` it is 101%.
Still for that read-out and setting: with `COc1ccnc(C[S+]([O-])c2nc3cc(CO)ccc3[nH]2)c1C` (centres undefined) the figure was 38%.

The values above are taken from ChEMBL document CHEMBL1128210, “Structure-activity relationship of omeprazole and analogues as Helicobacter pylori urease inhibitors” (J Med Chem, 1995).
